Read-outs that look alike come from different tables or passages of the source. Blank lines part the entries; values can stand above or below the compound they belong to.
How the values were obtained:
[1] = test system: cytochrome P450 (CYP) 3A4; details: cited from earlier work
[2] = Population pharmacokinetic analysis of daclatasvir plasma concentrations; assay type: in vivo, human
Outline: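 Japanese adults ≥ 20 years with chronic HCV genotype 1 (compensated cirrhosis allowed) from 4 clinical studies; oral 10 or 60 mg once daily, with asunaprevir or pegIFN/RBV. Plasma levels by validated LC‑MS/MS; below‑LLOQ samples excluded. Nonlinear mixed‑effects model: log‑normal interindividual variability, log‑transform‑both‑sides residual error, backward covariate elimination (P < .001), bootstrap 95% CIs.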

[3] = test system: P‐glycoprotein transporter; details: cited from earlier work
[4] = cited from earlier work
[5] = cited from earlier work; remark: listed apart in the source
[6] = healthy Japanese volunteers, within the dose range studied; cited from earlier work
[7] = Population pharmacokinetic analysis of asunaprevir plasma concentrations; assay type: in vivo, human
Outline: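 Japanese adults ≥20 y with chronic genotype 1 HCV (compensated cirrhosis allowed), from 2 clinical studies; oral 200 or 600 mg twice-daily tablet or 100 mg twice-daily soft-gel. Plasma by validated LC-MS/MS; below-LLOQ excluded. One-compartment, first-order absorption; log-normal IIV on CL/F, V/F; additive log-scale residual. Backward elimination (P < .001); bootstrap 95% CIs; 5th/95th covariate percentiles versus typical.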

[8] = cited from earlier work; remark: listed apart in the source
[9] = tablet formulation used in phase 1/2 studies; cited from earlier work
[10] = test system: organic anion transporting polypeptide(OATP); details: asunaprevir; cited from earlier work
[11] = mild impairment (Child‐Pugh class A cirrhosis); cited from earlier work
CYP2D6 = details: asunaprevir; cited from earlier work
[12] = final popPK model, Japanese HCV subjects

SMILES: COC(=O)N[C@H](C(=O)N1CCC[C@H]1c1nc(-c2ccc(-c3ccc(-c4c[nH]c([C@@H]5CCCN5C(=O)[C@@H](NC(=O)OC)C(C)C)n4)cc3)cc2)c[nH]1)C(C)C [daclatasvir, Daclatasvir]
Effects on levels of the sensitive CYP3A probe midazolam in plasma ([1]; daclatasvir): minimal effects
Interaction with CYP3A4 ([1]; daclatasvir): substrate and weak inducer
Interindividual variability of CL/F ([2]; base popPK model): 39.7%
Interindividual variability of V/F ([2]; base popPK model): 40.7%
Effect of cirrhosis status and ALT/AST levels on CL/F ([2]; covariate analysis): not identified as significant covariates
CL/F reduction, women relative to men ([2]; final model): approximately 10%
V/F lower than at median (reference) body weight of 56 kg ([2]; final model, 5th percentile of baseline body weight, 42.8 kg): ~15%
V/F higher than at median (reference) body weight of 56 kg ([2]; final model, 95th percentile of baseline body weight, 78 kg): ~22%
Interindividual variability of CL/F ([2]; final popPK model): 39.4%
Interindividual variability of Ka ([2]; final popPK model): 86.9%
Interindividual variability of V/F ([2]; final popPK model): 38.1%
Random effect CL/F: V/F, ω1,2, covariance (correlation) ([2]; final popPK model): 0.141 (0.941)
Ka (absorption rate constant), θ3 [2, 12]: 0.865 h^‐1
V/F (apparent volume of central compartment), θ2 ([2]; final popPK model, Japanese HCV subjects, reference BBWT 56 kg): 64.2 L
V/F ∼BBWT (baseline body weight) covariate coefficient, θ14 ([2]; final popPK model, reference 56 kg): 0.605
CL/F ∼BCRCL (baseline creatinine clearance) covariate coefficient, θ10 ([2]; final popPK model, reference 86.48 mL/min): 0.235
Interaction with P‐glycoprotein transporter ([3]; daclatasvir): substrate and inhibitor
Association between exposure and degree of hepatic impairment or biochemical/serological markers of liver dysfunction [4]: no obvious association
Excreted via feces in an unchanged form [5]: ~88%
Renal elimination [5]: ~7 % of dose
Dose‐exposure relationship [6]: generally linear

Impact of OATP1B1 haplotypes (4 categories) on CL/F ([7]; covariate analysis, Japanese population): did not show statistical significance
CL/F for cirrhotic subjects relative to subjects without cirrhosis ([7]; final model, printed as fold lower): 0.65 fold
Interindividual variability of CL/F ([7]; final popPK model): 41.5%
Interindividual variability of V/F ([7]; final popPK model): 93.4%
Ka (absorption rate constant), θ3 [7, 12]: 0.228 h^‐1
V/F (apparent volume of central compartment), θ2 ([7]; final popPK model, Japanese HCV subjects, phase 2 tablet reference): 75.1 L
SMILES: C=C[C@@H]1C[C@]1(NC(=O)[C@@H]1C[C@@H](Oc2ncc(OC)c3ccc(Cl)cc23)CN1C(=O)[C@@H](NC(=O)OC(C)(C)C)C(C)(C)C)C(=O)NS(=O)(=O)C1CC1 [asunaprevir, Asunaprevir]
CL/F at 5th percentile of time‐varying AST compared with the median baseline AST ([7]; final model, AST at last PK sampling point 16 U/L, higher): 1.57 fold
CL/F at 5th percentile of baseline AST relative to median baseline AST of 52 U/L ([7]; final model, baseline AST 22 U/L, higher): 1.67 fold
Interaction with CYP3A4 ([1]; asunaprevir): weak inducer and sensitive substrate
Observed AUC ([8]; AI447017, phase 2 study, 200‐mg tablet formulation): 2950 ng·h/mL
Observed AUC ([8]; AI447026, phase 3 study, 100‐mg soft‐gel capsule): 2155 ng·h/mL
Food effect [9]: Significant food effects
Interaction with p‐glycoprotein ([3]; asunaprevir): weak inhibitor
Interaction with OATP‐mediated uptake transport [10]: weak inhibitor and sensitive substrate
Steady‐state exposures [11]: not changed
Dose‐exposure relationship [6]: generally increased dose‐proportionally
Interaction with CYP2D6 (CYP2D6): moderate inhibitor

From PMC6174986 (Journal of Clinical Pharmacology, 2018)
